# High-throughput results deposited in PubChem by Broad Institute.
# Rows were chosen to be rich in hits. Some 5.9% of all compounds tested hit in one or more screens of this group.
# KDM4C inh: inhibitors of GASC-1 (KDM4C) histone demethylase, primary screen, biochemical, single concentration HTS; inhibition, % at 12.5 µM; 96,000 compounds, 0.15% hits; Lysine-specific demethylase 4C (Homo sapiens), Q9H3R0; GST-KDM4C 2-372, H3K9me3 peptide, LANCE TR-FRET;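 active = mean replicate inhibition above about 25%, with at least 55% of replicates also reaching it, limit read from the data, passing the limit was not always enough; inconclusive = only one of those two conditions met; inactive = neither condition met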
#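 reagent = H3K9me3 peptide substrate, Fe(II), 2-oxoglutarate | system = GST-tagged GASC-1 (JMJD2C) catalytic fragment, aa 2-372 | amount = enzyme final amount 10 nM | read-out = Fall in 671/618 emission ratio as inhibition | medium = HEPES buffer, pH 7.5, plus ascorbate | schedule = 30 min reaction, 60 min detection, RT | measured by = LANCE TR-FRET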
# IDH1 R132H inh: inhibitors of IDH1 R132H reductase, primary screen, biochemical, plate reader, single point; inhibition, % at 10 µM; 70,000 compounds, 0.18% hits; diaphorase/resazurin fluorescence, 60 min; Isocitrate dehydrogenase [NADP] cytoplasmic (Homo sapiens), O75874; in the data active = inhibition above about 34%; inconclusive = no clear call, values can overlap the other calls; inactive = below about 11%;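 also: 0% = DMSO and 100% = no enzyme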
# Target sequence (O75874 whole entry R132H): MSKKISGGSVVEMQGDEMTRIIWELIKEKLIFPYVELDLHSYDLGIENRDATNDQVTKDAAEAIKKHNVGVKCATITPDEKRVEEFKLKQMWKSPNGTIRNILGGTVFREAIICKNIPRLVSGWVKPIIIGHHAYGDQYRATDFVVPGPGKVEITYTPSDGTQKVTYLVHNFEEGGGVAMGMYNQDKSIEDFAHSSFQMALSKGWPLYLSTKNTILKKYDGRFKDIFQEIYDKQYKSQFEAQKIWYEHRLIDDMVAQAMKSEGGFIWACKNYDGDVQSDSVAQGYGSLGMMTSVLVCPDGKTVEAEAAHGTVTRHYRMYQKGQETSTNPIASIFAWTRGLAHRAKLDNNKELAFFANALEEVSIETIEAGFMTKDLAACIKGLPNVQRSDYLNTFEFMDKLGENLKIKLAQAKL
# T cruzi growth-1: T. cruzi intracellular proliferation inhibitors, primary screen, cell-based, beta-gal Tulahuen parasites, NIH3T3 host, luminescence | AID 624255, 2012 | 77,000 compounds, 5.9% hits | T. cruzi beta-gal in NIH3T3, GalScreen luminescence, 90 h | inhibition, % at 8.34 µM;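 active = mean inhibition above about 93%, with at least 55% of replicates each passing it, limit read from the data, passing the limit was not always enough; inconclusive = only one of those two conditions holds; inactive = neither condition holds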
# Pf Dd2 growth: P. falciparum Dd2 growth inhibitors, primary screen, SYBR Green fluorescence, single dose replicates; AID 1159554, 2015; 94,000 compounds, 2.3% hits; 72 h; hits give low values; activity change, % at 10 µM; in the data active = activity change below about -80%; inconclusive = no clear call, values can overlap the other calls
# T cruzi growth-2: T. cruzi intracellular proliferation inhibitors, confirmation, cell-based, NIH3T3 host, beta-gal parasite, luminescence, cherry-pick; inhibition, % at 8.35 µM; 5,600 compounds, 72% hits; T. cruzi beta-gal in NIH3T3, GalScreen luminescence, 90 h; shares compounds with T cruzi growth-1;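 active = mean replicate inhibition above about 95% and at least 55% of replicates individually reaching it, limit read from the data; inconclusive = only one of the two criteria is met; inactive = neither criterion is met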
# T cruzi growth-3: inhibitors of intracellular T. cruzi replication, confirmation, NIH3T3 host cells, beta-gal parasites, cherry-pick, set 2; shares compounds with T cruzi growth-1; T. cruzi beta-gal in NIH3T3, GalScreen luminescence, 90 h; inhibition, % at 2.09 µM; 5,600 compounds, 21% hits;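 active = mean inhibition above about 95%, with at least 55% of replicates also reaching it, limit read from the data; inconclusive = meets just one of the two conditions; inactive = meets neither condition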;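 also: plate controls were neutral control median for no effect and positive control median for full effect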
# 3T3 cytotox: cytotoxicity in mouse NIH/3T3 fibroblasts, confirmation, cytotoxicity control for T. cruzi proliferation inhibitor project, cell-based, cherry-pick, single point | NIH/3T3 viability, CellTiter-Glo ATP luminescence, 90 h | AID 651742, 2012 | shares compounds with T cruzi growth-1 | 5,600 compounds, 14% hits | cytotoxicity (signal decrease), % at 8.35 µM;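 active = mean signal decrease across replicates above about 35% based on untreated-well scatter, with enough replicates individually passing, limit read from the data; inconclusive = no rule stated though some were filed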;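 also: 0% = median of neutral control wells and 100% = median of positive control wells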
# NIH3T3 tox 2: NIH/3T3 fibroblast cytotoxicity, confirmation, cytotoxicity control, cell-based, cherry-pick, single point, set 2; shares compounds with T cruzi growth-1; NIH/3T3 viability, CellTiter-Glo ATP luminescence, 90 h; inhibition, % at 24.9 µM; 5,600 compounds, 56% hits; AID 651744, 2012;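 active = mean loss of cell viability signal at or above a set limit, and enough replicates individually reaching it; inconclusive = meets only the mean limit or only the replicate share; inactive = meets neither condition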;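 also: 0% = median of neutral control wells and 100% = median of positive control wells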
# * hit, by the source's call; ? = inconclusive; . = not tested or not shown.
SMILES,KDM4C inh,IDH1 R132H inh,T cruzi growth-1,Pf Dd2 growth,T cruzi growth-2,T cruzi growth-3,3T3 cytotox,NIH3T3 tox 2
CCOC(=O)c1c(NC(=S)Nc2nc(C)cc(C)n2)sc(C)c1-c1ccccc1,.,2.2,.,.,.,.,.,.
Cc1nn(Cc2cccc(Oc3ccccc3)c2)c(C)c1NC(=O)c1nc2ncccn2n1,.,0.0,.,.,.,.,.,.
CCC(=O)N1CCCCN2[C@H](C1)[C@H](c1ccc(/C=C/c3ccccc3)cc1)[C@@H]2CO,-1.7,.,104.7*,-3.2,78.4,14.4,24.9,103.0*
C/C=C/c1ccc([C@@H]2[C@@H](CO)N3CCCCN(S(=O)(=O)c4cccc(C)c4)C[C@H]23)cc1,-1.0,.,?,-39.8,108.1*,83.6,27.8,102.9*
C[C@H]1CN([C@@H](C)CO)C(=O)CCCn2cc(nn2)CO[C@@H]1CN(C)Cc1ccc(Cl)c(Cl)c1,0.4,-1.4,-65.1,20.2,.,.,.,.
CC(C)(C)c1cc(C(=O)CSc2nc3ccccc3[nH]2)cc(C(C)(C)C)c1O,.,0.1,.,.,.,.,.,.
CS(=O)(=O)Nc1ccc2c(c1)[C@@H]1C[C@@H](CC(=O)NCc3ccncc3)O[C@H](CO)[C@@H]1O2,-0.2,-0.5,117.5*,-13.7,-6.7,-18.3,7.9,4.3
CC(C)C#Cc1ccc2c(c1)O[C@H](CN(C)Cc1cccnc1)[C@@H](C)CN([C@@H](C)CO)S2(=O)=O,1.3,.,93.5*,-62.9,107.9*,101.5*,41.7*,105.9*
COc1ccc(C(NC(=O)c2ccccc2)c2ccc3cccnc3c2O)c(OC)c1 (stereo unspecified),.,0.7,.,.,.,.,.,.
C[C@H](O)C#Cc1ccc2c(c1)O[C@@H](CN(C)Cc1ccncc1)[C@@H](C)CN([C@H](C)CO)S2(=O)=O,-0.2,.,89.9,2.1,.,.,.,.
Cc1cc(NC(=O)CSc2nnc(-c3ccccc3Cl)n2C)ccc1Br,.,0.2,.,.,.,.,.,.
Cn1cnc(S(=O)(=O)N2CCCCN3[C@@H](CO)[C@H](c4ccc(-c5ccccc5)cc4)[C@@H]3C2)c1,0.2,.,100.4*,42.4,-13.5,9.9,9.0,32.6*
Cc1nc(SCC(=O)Nc2ccc(F)cc2)nc2c1CCCC2,.,1.4,.,.,.,.,.,.
Cc1ccc(-c2ccc([C@H]3[C@H](CO)N4CCCCN(S(=O)(=O)c5cccc(C)c5)C[C@@H]34)cc2)cc1,.,.,55.2,-49.4,.,.,.,.
C[C@@H]1CCCCO[C@H](CN(C)S(=O)(=O)c2ccc(Cl)cc2)[C@@H](C)CN([C@@H](C)CO)C(=O)c2cc(NC(=O)Cc3ccccc3)ccc2O1,-1.9,-0.6,105.2*,-68.1,104.8*,87.0,-15.8,46.4*
C[C@H](CO)N1C[C@H](C)[C@@H](CN(C)C(=O)Nc2ccccc2)Oc2ncc(C#CC3CCCCC3)cc2C1=O,4.2,-0.2,103.0*,-30.6,106.2*,36.7,12.0,29.5*
O=C(NCc1cccnc1)c1cc(-c2cccc(Cl)c2)nc2ccccc12,.,13.3,.,.,.,.,.,.
COCC#Cc1ccc([C@@H]2[C@H](CO)N3CCCCN(Cc4cncnc4)C[C@@H]23)cc1,1.2,.,?,19.2,?,34.0,-2.6,-9.8
